# Measured values reported in the M2OR odorant receptor database.
# Target: T1, OR2H2 (Homo sapiens) (UniProt O95918)
# T1 sequence (whole entry): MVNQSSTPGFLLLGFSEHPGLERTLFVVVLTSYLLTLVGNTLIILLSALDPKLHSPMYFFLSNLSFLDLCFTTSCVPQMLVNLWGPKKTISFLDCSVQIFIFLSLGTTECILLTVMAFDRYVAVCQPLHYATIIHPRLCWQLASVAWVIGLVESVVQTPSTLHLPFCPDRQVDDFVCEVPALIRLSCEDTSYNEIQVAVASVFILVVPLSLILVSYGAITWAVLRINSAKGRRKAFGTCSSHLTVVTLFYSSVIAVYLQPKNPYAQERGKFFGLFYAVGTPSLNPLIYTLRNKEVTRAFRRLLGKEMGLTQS
# Details: stereoisomer not certain
# Summary of the method: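 Each receptor–molecule pair is labelled responsive or non-responsive (inactive) according to whether the original authors judged the measured signal statistically different from baseline. The data were taken from the main text and supplementary material of published papers and checked for typos and inconsistencies. Assay methods differed by source, with transient luciferase assays in mammalian cell lines being common.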
# 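Note: active if original authors judged signal statistically different from baseline.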
row,Compound,odorant receptor agonist call
1,CC(C=O)=CCC(C)CC(C)C (stereo not drawn),inactive
2,CCCCCCCCCCCC=O,inactive
3,CC(C)=CCCC(C)CC=O (stereo not drawn),active
4,CCCCCC=CC=O,active
5,CCCCCC=O,inactive
6,CCCCCCCC(=O)[O-].[H+],inactive
7,CCCC=CC=CC=O,active
8,CCCCCCCCO,inactive
